According to ChEMBL document CHEMBL1123192 (J Med Chem, 1986):

Legend:
Rattus norvegicus [1] = assay: Maximal change in heart rate (HR) measured as % change from pretreatment value at dose of 2.5 mg/kg; type: functional
Summary of the method: (§1)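 Spontaneously hypertensive rats; test agent dissolved or dispersed in 0.5% methylcellulose and given by gastric gavage at 5 mL/kg after a 1-h equilibration. Doses ranged from 1 to 100 mg/kg, with 4–8 animals per dose. MABP and HR were monitored for 4 h. Pretreatment values and maximal % change were recorded, and maximal changes were compared with vehicle by Dunnett's t test.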

[2] = target: Beta-2 adrenergic receptor (Cavia porcellus, UniProt Q8K4Z4); assay: The compound was evaluated for the antagonistic activity against beta-2 adrenergic receptor.; type: functional; conditions: read-out: pA2 (converted)
Sequence of Beta-2 adrenergic receptor (Q8K4Z4 whole entry): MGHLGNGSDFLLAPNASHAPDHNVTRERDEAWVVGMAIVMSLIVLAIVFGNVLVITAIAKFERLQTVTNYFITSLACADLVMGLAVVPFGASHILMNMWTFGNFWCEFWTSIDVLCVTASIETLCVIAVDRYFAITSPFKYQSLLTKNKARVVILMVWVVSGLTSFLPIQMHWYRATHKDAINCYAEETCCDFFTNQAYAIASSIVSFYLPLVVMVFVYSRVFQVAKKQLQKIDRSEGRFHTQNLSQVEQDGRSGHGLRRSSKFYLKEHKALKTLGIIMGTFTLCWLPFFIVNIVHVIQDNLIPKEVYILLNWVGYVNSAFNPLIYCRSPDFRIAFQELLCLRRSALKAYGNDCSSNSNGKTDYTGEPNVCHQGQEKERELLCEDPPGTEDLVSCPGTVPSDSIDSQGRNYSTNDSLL
Summary of the method: (§2)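 Isolated tissue suited to each receptor test, held in 10-mL organ baths of Krebs-Henseleit solution at 37 °C and gassed with 95% O2/5% CO2. Antagonism was judged by how several concentrations of test agent altered a cumulative concentration-response curve to a receptor-specific agonist.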

Rattus norvegicus [3] = assay: Maximal change in heart rate (HR) measured as % change from pretreatment value at dose of 25 mg/kg; type: functional; summary of the method: as §1
Rattus norvegicus [4] = assay: Maximal change in heart rate (HR) measured as % change from pretreatment value at dose of 1 mg/kg in SHR; type: functional; summary of the method: as §1
Rattus norvegicus [5] = assay: Maximal change in mean arterial blood pressure (MABP) measured as % change from pretreatment value at dose of 5 mg/kg in SHR; type: functional; summary of the method: as §1
Rattus norvegicus [6] = assay: Maximal change in mean arterial blood pressure (MABP) measured as pretreatment value at dose of 1 mg/kg in SHR; type: functional; summary of the method: as §1
Rattus norvegicus [7] = assay: Maximal change in heart rate (HR) measured as pretreatment value at dose of 100 mg/kg in SHR; type: functional; summary of the method: as §1
[8] = target: T1, Adrenergic receptor alpha-2 (Rattus norvegicus, UniProt P22086+P19328+P22909); assay: The compound was evaluated for the antagonistic activity against alpha-2 adrenergic receptor.; type: functional
T1 sequence (P22086 whole entry): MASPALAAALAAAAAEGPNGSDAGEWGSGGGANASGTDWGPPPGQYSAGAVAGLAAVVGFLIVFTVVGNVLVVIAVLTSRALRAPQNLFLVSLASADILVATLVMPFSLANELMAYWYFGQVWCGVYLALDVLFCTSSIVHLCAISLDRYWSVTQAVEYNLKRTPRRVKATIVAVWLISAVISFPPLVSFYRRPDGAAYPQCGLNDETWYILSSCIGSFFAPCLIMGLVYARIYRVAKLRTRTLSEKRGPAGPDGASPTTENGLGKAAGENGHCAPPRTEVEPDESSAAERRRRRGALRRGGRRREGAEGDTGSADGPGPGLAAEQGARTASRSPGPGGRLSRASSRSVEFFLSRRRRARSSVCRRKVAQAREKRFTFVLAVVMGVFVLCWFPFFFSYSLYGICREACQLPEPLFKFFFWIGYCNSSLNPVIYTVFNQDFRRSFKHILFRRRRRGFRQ
T1 sequence (P19328 whole entry): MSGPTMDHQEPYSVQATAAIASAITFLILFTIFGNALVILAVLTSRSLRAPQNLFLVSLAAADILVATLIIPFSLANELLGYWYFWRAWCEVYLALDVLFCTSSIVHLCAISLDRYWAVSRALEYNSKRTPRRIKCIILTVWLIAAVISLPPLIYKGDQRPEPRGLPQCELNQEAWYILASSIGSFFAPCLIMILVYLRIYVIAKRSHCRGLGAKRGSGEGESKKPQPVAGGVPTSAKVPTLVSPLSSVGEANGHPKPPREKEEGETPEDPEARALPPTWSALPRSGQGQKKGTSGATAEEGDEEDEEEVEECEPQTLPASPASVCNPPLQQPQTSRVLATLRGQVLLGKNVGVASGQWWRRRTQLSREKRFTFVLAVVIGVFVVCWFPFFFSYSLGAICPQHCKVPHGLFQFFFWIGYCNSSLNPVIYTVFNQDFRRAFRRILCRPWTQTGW
T1 sequence (P22909 whole entry): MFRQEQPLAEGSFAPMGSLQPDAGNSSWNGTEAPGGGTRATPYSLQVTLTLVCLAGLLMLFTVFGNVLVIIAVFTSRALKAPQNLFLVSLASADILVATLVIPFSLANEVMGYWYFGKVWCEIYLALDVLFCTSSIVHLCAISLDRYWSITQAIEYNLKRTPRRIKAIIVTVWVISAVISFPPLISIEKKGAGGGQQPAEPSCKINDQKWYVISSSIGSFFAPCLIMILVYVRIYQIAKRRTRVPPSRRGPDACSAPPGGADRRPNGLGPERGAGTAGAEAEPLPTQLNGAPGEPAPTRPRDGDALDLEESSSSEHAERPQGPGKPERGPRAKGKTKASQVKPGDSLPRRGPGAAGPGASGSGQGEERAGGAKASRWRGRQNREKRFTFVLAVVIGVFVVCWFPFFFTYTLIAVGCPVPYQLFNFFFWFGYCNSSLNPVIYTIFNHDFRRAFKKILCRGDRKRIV

Rattus norvegicus [9] = assay: Maximal change in heart rate (HR) measured as pretreatment value at dose of 25 mg/kg in SHR; type: functional; summary of the method: as §1
Rattus norvegicus [10] = assay: Maximal change in heart rate (HR) measured as % change from pretreatment value at dose of 5 mg/kg; type: functional; summary of the method: as §1
Rattus norvegicus [11] = assay: Maximal change in mean arterial blood pressure (MABP) measured as pretreatment value at dose of 10 mg/kg in SHR; type: functional; summary of the method: as §1
Rattus norvegicus [12] = assay: Maximal change in mean arterial blood pressure (MABP) measured as % change from pretreatment value at dose of 25 mg/kg in SHR; type: functional; summary of the method: as §1
[13] = target: Alpha-1 adrenergic receptor; assay: The compound was evaluated for the antagonistic activity against alpha-1 adrenergic receptor.; conditions: read-out: pA2 (converted)
Rattus norvegicus [14] = assay: Maximal change in heart rate (HR) measured as pretreatment value at dose of 10 mg/kg in SHR; type: functional; summary of the method: as §1
Rattus norvegicus [15] = assay: Maximal change in heart rate (HR) measured as pretreatment value at dose of 5 mg/kg in SHR; type: functional; summary of the method: as §1
Rattus norvegicus [16] = assay: Maximal change in heart rate (HR) measured as pretreatment value at dose of 1 mg/kg in SHR; type: functional; summary of the method: as §1
Rattus norvegicus [17] = assay: Maximal change in heart rate (HR) measured as % change from pretreatment value at dose of 10 mg/kg in SHR; type: functional; summary of the method: as §1
Rattus norvegicus [18] = assay: Maximal change in mean arterial blood pressure (MABP) measured as % change from pretreatment value at dose of 2.5 mg/kg in SHR; type: functional; summary of the method: as §1
Rattus norvegicus [19] = assay: Maximal change in mean arterial blood pressure (MABP) measured as pretreatment value at dose of 5 mg/kg in SHR; type: functional; summary of the method: as §1
Rattus norvegicus [20] = assay: Maximal change in mean arterial blood pressure (MABP) measured as % change from pretreatment value at dose of 10 mg/kg in SHR; type: functional; summary of the method: as §1
Rattus norvegicus [21] = assay: Maximal change in mean arterial blood pressure (MABP) measured as pretreatment value at dose of 25 mg/kg in SHR; type: functional; summary of the method: as §1
Rattus norvegicus [22] = assay: Maximal change in mean arterial blood pressure (MABP) measured as % change from pretreatment value at dose of 100 mg/kg in SHR; type: functional; summary of the method: as §1
[23] = target: Beta-1 adrenergic receptor (Cavia porcellus, UniProt B0FL73); assay: The compound was evaluated for the antagonistic activity against beta-1 adrenergic receptor; type: functional; conditions: read-out: pA2 (converted); summary of the method: as §2
Sequence of Beta-1 adrenergic receptor (B0FL73 whole entry): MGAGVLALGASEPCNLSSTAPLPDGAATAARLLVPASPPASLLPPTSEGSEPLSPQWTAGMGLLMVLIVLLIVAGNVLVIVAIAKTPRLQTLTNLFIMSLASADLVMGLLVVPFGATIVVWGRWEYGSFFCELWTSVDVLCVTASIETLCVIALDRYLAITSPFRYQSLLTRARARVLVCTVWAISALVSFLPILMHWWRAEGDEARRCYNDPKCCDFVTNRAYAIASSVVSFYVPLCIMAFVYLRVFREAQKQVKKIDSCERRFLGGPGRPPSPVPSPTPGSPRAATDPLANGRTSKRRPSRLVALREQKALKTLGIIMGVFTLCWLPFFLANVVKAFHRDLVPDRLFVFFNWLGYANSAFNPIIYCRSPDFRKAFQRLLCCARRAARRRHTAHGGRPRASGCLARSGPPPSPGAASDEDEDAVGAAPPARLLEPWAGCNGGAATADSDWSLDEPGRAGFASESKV

Cavia porcellus = organism: Cavia porcellus; assay: Beta-2-adrenoceptor ISA (intrinsic sympathomimetic activity)was measured as relaxant effect against a PGF2-alpha contracted guinea pig trachea at 3x10E -7 M; type: functional
Rattus norvegicus [24] = assay: Maximal change in mean arterial blood pressure (MABP) measured as pretreatment value at dose of 100 mg/kg in SHR; type: functional; summary of the method: as §1
Rattus norvegicus [25] = assay: Maximal change in heart rate (HR) measured as % change from pretreatment value at dose of 100 mg/kg in SHR; type: functional; summary of the method: as §1
Rattus norvegicus [26] = assay: Maximal change in mean arterial blood pressure (MABP) measured as % change from pretreatment value at dose of 1 mg/kg in SHR; type: functional; summary of the method: as §1
Rattus norvegicus [27] = assay: Maximal change in heart rate (HR) measured as pretreatment value at dose of 2.5 mg/kg in SHR; type: functional; summary of the method: as §1
Rattus norvegicus [28] = assay: Maximal change in mean arterial blood pressure (MABP) measured as pretreatment value at dose of 2.5 mg/kg in SHR; type: functional; summary of the method: as §1

Compound: CC(CCc1ccccc1)NCC(O)c1cc(C(N)=O)c2[nH]ccc2c1 (centres undefined)
- Change (Rattus norvegicus [1]): -10%
- Kb [2]: 50.1 nM
- Change (Rattus norvegicus [3]): -18%
- Change (Rattus norvegicus [4]): -3%
- Change (Rattus norvegicus [5]): -32%
- MABP (Rattus norvegicus [6]): 171 mmHg
- HR (Rattus norvegicus [7]): 425 beats min-1
- pA2 [8]: 5.4
- HR (Rattus norvegicus [9]): 426 beats min-1
- Change (Rattus norvegicus [10]): -12%
- MABP (Rattus norvegicus [11]): 166 mmHg
- Change (Rattus norvegicus [12]): -47%
- Kb [13]: 251 nM
- HR (Rattus norvegicus [14]): 430 beats min-1
- HR (Rattus norvegicus [15]): 439 beats min-1
- HR (Rattus norvegicus [16]): 442 beats min-1
- Change (Rattus norvegicus [17]): -15%
- Change (Rattus norvegicus [18]): -25%
- MABP (Rattus norvegicus [19]): 176 mmHg
- Change (Rattus norvegicus [20]): -40%
- MABP (Rattus norvegicus [21]): 183 mmHg
- Change (Rattus norvegicus [22]): -45%
- Kb [23]: 39.8 nM
- Change (Cavia porcellus): 89%
- MABP (Rattus norvegicus [24]): 178 mmHg
- Change (Rattus norvegicus [25]): -26%
- Change (Rattus norvegicus [26]): -9%
- HR (Rattus norvegicus [27]): 419 beats min-1
- MABP (Rattus norvegicus [28]): 176 mmHg
